Results from article PMC6583925 (Journal of medicinal chemistry, 2019).
“Also recorded” adds a separate entry of the source.

target: T1, ABHD12 (Homo sapiens, UniProt Q8N2K0); assay: lyso-PS hydrolysis; type: biochemical; conditions: 17:1 lyso-PS 100 μM
T1 sequence (Q8N2K0 1-398): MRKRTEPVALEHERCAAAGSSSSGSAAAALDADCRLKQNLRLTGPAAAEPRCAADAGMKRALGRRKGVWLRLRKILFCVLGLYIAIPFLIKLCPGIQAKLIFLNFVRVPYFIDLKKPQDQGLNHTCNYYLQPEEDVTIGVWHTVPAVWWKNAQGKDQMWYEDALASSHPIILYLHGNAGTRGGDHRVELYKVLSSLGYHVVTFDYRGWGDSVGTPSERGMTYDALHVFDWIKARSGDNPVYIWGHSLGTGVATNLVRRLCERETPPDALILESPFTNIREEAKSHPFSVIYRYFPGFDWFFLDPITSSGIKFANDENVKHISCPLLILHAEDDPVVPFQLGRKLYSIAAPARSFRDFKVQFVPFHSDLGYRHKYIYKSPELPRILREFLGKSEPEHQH
Outline: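 Test compound preincubated 20 min at room temperature with ABHD12-overexpressing HEK293T membrane (0.25 mg/mL) in DPBS. 17:1 lyso-PS added (100 μM final) and run 30 min at 37 °C. Quench: 2:1 CHCl3/MeOH containing 1 nmol 15:0 FFA internal standard. Organic phase analysed by LC-MS, ESI negative mode, SIM at m/z 267.20 (17:1 FFA product) and 241.20 (15:0 FFA).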

Row | SMILES | ABHD12 inhibitory activity, lyso-PS substrate assay
1 | Cc1cnc(N2CCN(NC(=S)Nc3cccnc3)CC2)c(Cl)c1 [DO127] | did not show any ABHD12 inhibitory activity

target: T2, ABHD12 (Mus musculus, UniProt Q99LR1); assay: gel-based ABPP of mouse brain membrane proteome using the JJH350 probe; type: biochemical; conditions: JJH350 probe; SAR statements
T2 sequence (Q99LR1 1-398): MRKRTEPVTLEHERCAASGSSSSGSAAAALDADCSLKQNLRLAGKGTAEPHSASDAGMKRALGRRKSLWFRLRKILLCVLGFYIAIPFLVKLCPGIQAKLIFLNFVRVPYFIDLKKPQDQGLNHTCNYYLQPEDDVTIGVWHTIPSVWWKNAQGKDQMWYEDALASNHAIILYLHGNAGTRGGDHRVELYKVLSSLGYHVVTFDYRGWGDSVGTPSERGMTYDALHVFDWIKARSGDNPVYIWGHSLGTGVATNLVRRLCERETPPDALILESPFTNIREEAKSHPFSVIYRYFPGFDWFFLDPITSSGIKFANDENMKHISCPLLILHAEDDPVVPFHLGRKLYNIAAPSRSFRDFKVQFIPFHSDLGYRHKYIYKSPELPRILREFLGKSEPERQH
Outline: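 Mouse brain was dounce-homogenized in DPBS, cleared at 1,400 × g (3 min, 4 °C) and spun at 16,000 × g (45 min, 4 °C); the membrane pellet was washed and resuspended. Proteome (1 mg/mL) was pretreated with test compound (20 min rt for (thio)ureas; 45 min 37 °C for carbamates), then labeled with JJH350 (2 μM final, 45 min, 37 °C).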

Row | SMILES | ABHD12 inhibitory activity, gel-based ABPP
2 | Cc1cnc(N2CCN(NC(=S)Nc3cccnc3)CC2)c(Cl)c1 [DO127] | did not show any ABHD12 inhibitory activity
3 | O=C(Nc1cccnc1)NC1CCN(c2ncc(C(F)(F)F)cc2Cl)CC1 [compound 8] | substantial loss in activity
4 | FC(F)(F)c1cnc(N2CCCC(NC(=S)Nc3cccnc3)C2)c(Cl)c1 (stereo not shown) [compound 13, N-3-Pyridyl-N’-[1-{3-chloro-5-(trifluoromethyl)pyridin-2-yl}piperidin-3-yl]thiourea] | abolished ABHD12 inhibitory activity; also recorded: dramatically reduced ABHD12 inhibitory activity
5 | S=C(Nc1cccnc1)NC1CCN(c2ncccc2Cl)CC1 [compound 22] | abolished ABHD12 activity up to 5 μM
6 | FC(F)(F)c1ccnc(N2CCC(NC(=S)Nc3cccnc3)CC2)c1 [compound 24] | first sub-micromolar inhibitors in this series
7 | COc1ccc(NC(=S)NC2CCN(c3ncc(C(F)(F)F)cc3Cl)CC2)cn1 [compound 9, N-{6-(methoxy)Pyridin-3-yl}-N’-[1-{3-chloro-5-(trifluoromethyl)pyridin-2-yl}piperidin-4-yl]thiourea] | diminished potency towards ABHD12
8 | Cc1c(Oc2ccc(OC(F)(F)F)cc2)ccnc1N1CCC(NC(=S)Nc2cccnc2)CC1 [compound 40, N-3-Pyridyl-N’-(1-[3-methyl-4-{4-(trifluoromethoxy)phenoxy}pyridine-2-yl]piperidin-4-yl)thiourea] | did not alter potency
9 | FC(F)(F)c1cnc(N2CCC(NC(=S)Nc3ccccc3)CC2)c(Cl)c1 [compound 12] | retained some ABHD12 inhibitory activity, albeit slightly lower than that of DO130
10 | FC(F)(F)c1cnc(N2CCC(NC(=S)N3CCCc4ccccc43)CC2)c(Cl)c1 [compound 11] | diminished potency towards ABHD12
11 | FC(F)(F)c1cnc(N2CCCC(NC(=S)Nc3cccnc3)CC2)c(Cl)c1 (stereo not shown) [compound 15] | substantial reductions
12 | CN(C(=S)Nc1cccnc1)C1CCN(c2ncc(C(F)(F)F)cc2Cl)CC1 [compound 20] | weakened ABHD12 activity
13 | COc1ccnc(N2CCC(NC(=S)Nc3cccnc3)CC2)c1 [compound 31] | even more deleterious effect
14 | FC(F)(F)Oc1ccc(Oc2ccnc(N3CCC[C@H](NC(=S)Nc4cccnc4)C3)c2Cl)c(Cl)c1 [(S)-DO271] | less active than (R)-DO271
15 | FC(F)(F)c1cnc(N2CCC(NC(=S)Nc3cccnc3)C2)c(Cl)c1 (stereo not shown) [compound 14] | near-complete loss
16 | FC(F)(F)c1cccc(N2CCC(NC(=S)Nc3cccnc3)CC2)n1 [compound 26] | first sub-micromolar inhibitors in this series
17 | FC(F)(F)c1cnc(N2C3CCC2CC(NC(=S)Nc2cccnc2)C3)c(Cl)c1 (stereo not shown) [compound 21] | impaired ABHD12 activity relative to DO130
18 | FC(F)(F)Oc1ccc(Oc2ccnc(N3CCC(NC(=S)Nc4cccnc4)CC3)c2C(F)(F)F)cc1 [compound 42] | reduced ABHD12 inhibitory activity
19 | FC(F)(F)c1cnc(N2CCC(NC(=S)Nc3cccnc3)CC2)c(Cl)c1 [DO130] | ABHD12 inhibitory activity as commercial AW01275
20 | Fc1ccc(Oc2ccnc(N3CCC(NC(=S)Nc4cccnc4)CC3)c2)cc1 [compound 37] | increased potency
21 | FC(F)(F)Oc1ccc(Oc2ccnc(N3CCC(NC(=S)Nc4cccnc4)CC3)c2)cc1 [compound 38] | increased potency
22 | FC(F)(F)c1cnc(N2CCC(NC(=S)Nc3cnc4ccccc4c3)CC2)c(Cl)c1 [compound 10] | diminished potency towards ABHD12
23 | N#Cc1c(Oc2ccc(OC(F)(F)F)cc2)ccnc1N1CCC(NC(=S)Nc2cccnc2)CC1 [compound 41] | reduced ABHD12 inhibitory activity
24 | FC(F)(F)c1ccc(N2CCC(NC(=S)Nc3cccnc3)CC2)nc1 [compound 23] | only a small loss in potency
25 | Cc1cnc(N2CCC(NC(=S)Nc3cccnc3)CC2)c(Cl)c1 [DO129, N-3-Pyridyl-N’-[1-{3-chloro-5-(methyl)pyridin-2-yl}piperidin-4-yl]thiourea] | exhibited ABHD12 inhibitory activity

same assay, conditions: compared to 28 or 38

Row | SMILES | increase in ABHD12 inhibitory activity [fold]
26 | FC(F)(F)Oc1ccc(Oc2ccnc(N3CCC(NC(=S)Nc4cccnc4)CC3)c2Cl)cc1 [compound 39] | > 10

same assay, conditions: compared to DO264

Row | SMILES | reduction in potency for ABHD12 inhibition
27 | FC(F)(F)Oc1ccc(Oc2ccnc(N3CCCC(NC(=S)Nc4cccnc4)C3)c2Cl)c(Cl)c1 (racemic) [(S,R)-DO271] | ~ 10,000 fold

same assay, conditions: relative to 39

Row | SMILES | lower potency of regioisomers
28 | FC(F)(F)Oc1cccc(Oc2ccnc(N3CCC(NC(=S)Nc4cccnc4)CC3)c2Cl)c1 [compound 43] | 3–4 fold
29 | FC(F)(F)Oc1ccccc1Oc1ccnc(N2CCC(NC(=S)Nc3cccnc3)CC2)c1Cl [compound 44] | 3–4 fold

same assay, conditions: relative to the 4-CF3 analogue

Row | SMILES | decrease in ABHD12 inhibitory activity on substituting the 4-CF3 group
30 | S=C(Nc1cccnc1)NC1CCN(c2cc(Cl)ccn2)CC1 [compound 30] | ~ 3 fold

target: T1, ABHD12; assay: not given; type: biochemical; conditions: FP-Rh probe 1 μM

Row | SMILES | time-dependent inhibition of ABHD12
31 | FC(F)(F)c1cnc(N2CCC(NC(=S)Nc3cccnc3)CC2)c(Cl)c1 [DO130] | did not show time-dependent inhibition of ABHD12

target: T2, ABHD12; assay: gel-based competitive ABPP using the FP-Rh probe, mouse brain membrane proteome; type: biochemical; conditions: up to 10 μM
Outline: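 Mouse brain membrane fraction was prepared by dounce homogenization in DPBS, a 1,400 × g clearing spin, and a 16,000 × g spin (45 min, 4 °C). Proteome (1 mg/mL) was pretreated with test compound (20 min rt for (thio)ureas; 45 min 37 °C for carbamates), then labeled with FP-Rh (1 μM final, 45 min, 37 °C). Samples were quenched in SDS loading buffer, separated by SDS-PAGE and read by in-gel fluorescence.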

Row | SMILES | ABHD12 activity
32 | COc1ccc(N2CCN(C(=O)ON3C(=O)C4CN(Cc5ccc(Oc6ccccc6)cc5)CCN4C3=O)CC2)cc1 (stereo not shown) [ABC34] | negligible ABHD12 activity up to 10 μM

target: T2, ABHD12; assay: not given; type: in vivo; conditions: 30 mg/kg, i.p., mice
Outline: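 Test compound was suspended in EtOH/PEG40 1:1 by bath sonication, then diluted with 9 volumes of DPBS (EtOH/PEG40/DPBS 1:1:18). Freshly prepared solution was given i.p. at 10 μL/g body weight. Mice were anesthetized with isoflurane and euthanized by cervical dislocation, and tissues were harvested. Tissue membrane proteomes were labeled with JJH350 (2 μM, 45 min, 37 °C), clicked to rhodamine azide and read by in-gel fluorescence.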

Row | SMILES | in vivo inhibition of ABHD12
33 | COc1ccc(N2CCN(C(=O)ON3C(=O)C4CN(C(=O)c5ccc(Oc6ccccc6)cc5)CCN4C3=O)CC2)cc1 (stereo not shown) [JJH329, 1,3-Dioxo-7-(4-phenoxybenzoyl)hexahydroimidazo[1,5-a]pyrazine-2(3H)-yl 4-(4-methoxyphenyl)piperazine-1-carboxylate] | only marginal inhibition of ABHD12

tested on: serine hydrolases; assay: selectivity by gel-based ABPP with FP-Rh in mouse brain proteome; type: biochemical; conditions: FP-Rh probe
Outline: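 Mouse brain homogenised in DPBS and cleared at 1,400 × g. Membranes pelleted at 16,000 × g (45 min, 4 °C) and resuspended in DPBS; used at 1 mg/mL. Test compound pretreatment: (thio)ureas 20 min at room temperature, NHH-carbamates 45 min at 37 °C. FP-Rh labelling (1 μM final) 45 min at 37 °C. Readout: 10% SDS-PAGE, in-gel fluorescence, band intensities quantified.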

Row | SMILES | selectivity / off-targets among serine hydrolases
34 | COc1ccc(N2CCN(C(=O)ON3C(=O)C4CN(C(=O)c5ccc(Oc6ccccc6)cc5)CCN4C3=O)CC2)cc1 (stereo not shown) [JJH329, 1,3-Dioxo-7-(4-phenoxybenzoyl)hexahydroimidazo[1,5-a]pyrazine-2(3H)-yl 4-(4-methoxyphenyl)piperazine-1-carboxylate] | ABHD6 was observed as the only off-target
